Compound activity deposited in PubChem by several laboratories.
In the library only some 1.5% were active in any assay of this set; here they are far more common.
S1P4 antag = antagonists of human S1P4 receptor; O95977; S1P4-expressing cells, antagonist mode, reporter read-out; inhibition, % at 4.98 µM; 220,000 tested, 0.26% active; AID 1510; in the data active = inhibition above about 29%;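 note: 0% = wells stimulated with agonist and 100% = vehicle wells without agonist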
Target sequence (O95977 whole entry, looked up): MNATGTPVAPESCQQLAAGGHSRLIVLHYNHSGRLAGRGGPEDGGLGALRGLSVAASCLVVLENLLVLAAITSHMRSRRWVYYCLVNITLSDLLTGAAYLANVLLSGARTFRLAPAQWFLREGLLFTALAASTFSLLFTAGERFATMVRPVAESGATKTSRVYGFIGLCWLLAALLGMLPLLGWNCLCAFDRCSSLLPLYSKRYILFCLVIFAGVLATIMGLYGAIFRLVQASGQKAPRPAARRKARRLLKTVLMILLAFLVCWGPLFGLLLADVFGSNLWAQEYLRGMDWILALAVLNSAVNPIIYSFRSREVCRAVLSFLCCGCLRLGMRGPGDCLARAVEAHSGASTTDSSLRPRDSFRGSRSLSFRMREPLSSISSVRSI
TNF death inh = blocks TNF-alpha induced death of Jurkat FADD-/- cells | Jurkat FADD-/- TNF necroptosis rescue, ATP luminescence, 24 h; 0 = TNF only, 100 = no-TNF cells | 220,000 tested, 0.068% active | activation (protection from cell death), % at 10 µM;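 active = activation, meaning protection from cell death, of at least 50% relative to plate controls; inactive = activation below 50%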;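 note: necroptosis triggered by 40 ng/mL TNF-alpha added together with compound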
S1P4 ag = agonists of human S1P4 receptor. S1P4-expressing cell line, agonist reporter assay. activation, % at 4.98 µM. 220,000 tested, 0.35% active. AID 1509; in the data active = activation above about 11%;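 note: 0% = DMSO vehicle and 100% = reference agonist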
L929 necroptosis = L929 zVAD cell death inhibition | L929 zVAD necroptosis rescue, ATP luminescence, 24 h; with zVAD 60 µM | viability rescue, % at 10 µM | 220,000 tested, 0.38% active;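 active = activation, scaled between plate controls, above about 75%, limit read from the data; inactive = activation under that limit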;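 note: 0% = zVAD with DMSO and 100% = DMSO alone without zVAD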
Dynein transport = blocks dynein driven cargo transport along microtubules; 3617.4 mouse cells, GR-EGFP nuclear translocation imaging; test concentration mostly 20 µM; stimulated with dexamethasone, 1 µM; hits give low values; z-score, hits read low; 220,000 tested, 0.47% active; AID 1381;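 active = plate z-score of nuclear minus cytoplasmic receptor signal below a set negative limit, without overly bright fluorescence or cell loss, cut at about -3.5 in these data, passing the limit was not always enough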;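 note: z-score of nuclear minus cytoplasmic ring GR-EGFP intensity difference per well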
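Buffer or medium – tet-free medium with charcoal-stripped serum · Signal – automated 10x imaging of fixed Hoechst-stained cells · Also added – dexamethasone agonist, 1.0 µM final, for 30 min · Incubation – induction 48 h, compound 1 h, agonist 30 min · Read-out – GR-EGFP nuclear translocation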
TbHK1 inh = blocks Trypanosoma brucei hexokinase 1 activity | recombinant TbHK1, G6PDH-coupled NADH A340 | inhibition, % at 10 µM | 220,000 tested, 0.11% active | AID 1430;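 active = inhibition of 50% or more in the single-dose primary screen; inactive = inhibition below 50%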
zVAD death conf = confirmed blocker of zVAD induced death in L929 cells; L929 zVAD-induced necroptosis rescue, ATP luminescence, 24 h; activation (protection from necroptosis), % at 10 µM; shares compounds with L929 necroptosis; 760 tested, 16% active; AID 463117;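 active = mean protection from necroptosis of at least 50% over duplicate tests; inactive = mean protection below 50%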;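 note: 0% = cells with zVAD alone and 100% = vehicle cells without zVAD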
* marks the source's active call; other numbers are inactive results.

How did O=C(Nc1nccs1)c1ccc(N2C(=O)[C@@H]3[C@H](C2=O)[C@H]2C=C[C@@H]3C2)cc1 do in these assays?
S1P4 antag: 0; TNF death inh: 17; S1P4 ag: 2; L929 necroptosis: 79*; Dynein transport: -0.29; TbHK1 inh: -12; zVAD death conf: 2

What do the screens show for `O=C(OCn1nnc2ccccc2c1=O)c1cc(-c2ccccc2Cl)nc2ccccc12`?
S1P4 antag: -10; TNF death inh: 2; S1P4 ag: 3; L929 necroptosis: 0; Dynein transport: -0.54; TbHK1 inh: -15

What do the screens show for `CCOC(=O)Nc1ccc2c(c1)ncn2C1CCCCC1`?
S1P4 antag: -11; TNF death inh: 1; S1P4 ag: -1; L929 necroptosis: 84*; Dynein transport: -0.92; TbHK1 inh: -3; zVAD death conf: 17

How did COC(=O)c1cc(S(=O)(=O)C(C)C)c(S(C)=O)s1 (configuration not stated) do in these assays?
S1P4 antag: -8; TNF death inh: 2; S1P4 ag: -1; L929 necroptosis: 77*; Dynein transport: -1.5; TbHK1 inh: -13; zVAD death conf: 11

Results for C=CCOC(=O)C1=C(C)NC(SCC(=O)Nc2nccs2)=C(C#N)C1c1cccs1 (configuration not stated) ?
S1P4 antag: -23; TNF death inh: 12; S1P4 ag: 1; L929 necroptosis: 87*; Dynein transport: -0.4; TbHK1 inh: -8; zVAD death conf: 66*

How did COc1ccc(C2N(C(=O)c3ccccc3)CCN2C(=O)c2ccc(C)cc2)cc1 (configuration not stated) do in these assays?
S1P4 antag: 21; TNF death inh: 0; S1P4 ag: -2; L929 necroptosis: 0; Dynein transport: -1.1; TbHK1 inh: -3

What do the screens show for `C(=N/Nc1nccs1)/c1cccnc1`?
S1P4 antag: 6; TNF death inh: 7; S1P4 ag: 2; L929 necroptosis: 78*; Dynein transport: -0.63; TbHK1 inh: -27; zVAD death conf: 4

What do the screens show for `O=C(Cn1cnc2ccccc2c1=O)c1cccs1`?
S1P4 antag: -29; TNF death inh: 16; S1P4 ag: 2; L929 necroptosis: 0; Dynein transport: 1.2; TbHK1 inh: -6

Results for NNC(=O)c1cccc(COc2ccc3c(c2)CCC3)c1 ?
S1P4 antag: 1; TNF death inh: 2; S1P4 ag: 2; Dynein transport: 1.2; TbHK1 inh: 5

How did CN(C)c1ccc([C@@H]2[C@@H]([N+](=O)[O-])[C@H]3C=Cc4ccccc4N3[C@H]2C(=O)c2ccc(Cl)cc2)cc1 do in these assays?
S1P4 antag: -10; TNF death inh: -2; S1P4 ag: 0; L929 necroptosis: 0; Dynein transport: -1.6; TbHK1 inh: -6

What do the screens show for `CC(=O)Nc1ccc(/C=N/Nc2nc3ccccc3[nH]2)cc1`?
S1P4 antag: -7; TNF death inh: -3; S1P4 ag: 1; L929 necroptosis: 88*; Dynein transport: -0.23; TbHK1 inh: -62; zVAD death conf: 2

How did Nc1[nH]nc2nc(N3CCOCC3)nc(-c3ccccc3)c12 do in these assays?
S1P4 antag: -53; TNF death inh: 0; S1P4 ag: 3; L929 necroptosis: 92*; Dynein transport: -0.54; TbHK1 inh: 25; zVAD death conf: 39

How did CSc1ncc(S(=O)(=O)c2ccccc2)c(=O)[nH]1 do in these assays?
S1P4 antag: -13; TNF death inh: -1; S1P4 ag: 2; L929 necroptosis: 2; Dynein transport: -0.67; TbHK1 inh: 0

What do the screens show for `O=C(Nc1ccc(Cl)c(C(F)(F)F)c1)NC1CC2CCCC(C1)N2Cc1ccccc1` (configuration not stated)?
S1P4 antag: -9; TNF death inh: 0; S1P4 ag: 1; L929 necroptosis: 76*; Dynein transport: -0.89; TbHK1 inh: 33; zVAD death conf: 33

What do the screens show for `N#Cc1c(N)nc2c(c1-c1ccccc1)CCC2`?
S1P4 antag: 0; TNF death inh: -5; S1P4 ag: 1; L929 necroptosis: 79*; Dynein transport: 0.19; TbHK1 inh: -8; zVAD death conf: 8

Results for Cc1cc(C)c(CSc2ncnc3nc[nH]c23)c(C)c1 ?
S1P4 antag: -10; TNF death inh: -2; S1P4 ag: 1; L929 necroptosis: 2; Dynein transport: 0.59; TbHK1 inh: 0

How did O=C(Nc1ccc(NC(=S)NC(=O)C(c2ccccc2)c2ccccc2)cc1)c1ccccc1 do in these assays?
S1P4 antag: -8; TNF death inh: -9; S1P4 ag: 1; L929 necroptosis: 78*; Dynein transport: -1.1; TbHK1 inh: -22; zVAD death conf: 38

How did CC(N)(C(=O)O)c1cccc(OCc2cccc(Cl)c2)c1 (configuration not stated) do in these assays?
S1P4 antag: 6; TNF death inh: 3; S1P4 ag: 1; L929 necroptosis: 1; Dynein transport: -0.18; TbHK1 inh: -8

What do the screens show for `Cc1ccc2c(c1)C(C)CC(C)(C)N2C(=O)CN1CCN(C)CC1` (configuration not stated)?
S1P4 antag: -10; TNF death inh: 1; S1P4 ag: -1; L929 necroptosis: -1; Dynein transport: -0.76; TbHK1 inh: 7

Results for CC(c1ccccc1)C1C(C#N)=C(N)OC2=C1C(=O)CC(C)(C)C2 (configuration not stated) ?
S1P4 antag: -13; TNF death inh: -6; S1P4 ag: -2; L929 necroptosis: 0; Dynein transport: -0.51; TbHK1 inh: 2

How did COC(=O)c1ccc(/C=N/Nc2nc3ccccc3[nH]2)cc1 do in these assays?
S1P4 antag: -2; TNF death inh: 16; S1P4 ag: 0; L929 necroptosis: 82*; Dynein transport: -0.17; TbHK1 inh: -23; zVAD death conf: 8

How did O=C(COc1ccc(/C=N/NC(=O)C(=O)N2CCCCCC2)cc1)Nc1ccccc1Cl do in these assays?
S1P4 antag: -19; TNF death inh: 0; S1P4 ag: 0; L929 necroptosis: 78*; Dynein transport: -0.25; TbHK1 inh: 0; zVAD death conf: 45

What do the screens show for `COc1ccc(-n2cnc3ccccc32)cc1`?
S1P4 antag: 1; TNF death inh: 0; S1P4 ag: -4; L929 necroptosis: 80*; Dynein transport: -0.71; TbHK1 inh: -7; zVAD death conf: 38

Results for CC(C)(C)c1cc(NCc2ccccn2)n2ncc(-c3ccc(Cl)cc3)c2n1 ?
S1P4 antag: -11; TNF death inh: 4; S1P4 ag: 0; L929 necroptosis: 77*; Dynein transport: 1.1; TbHK1 inh: -34; zVAD death conf: 1
